Bioassay records: PubChem BioAssay, several laboratories
Compounds with a hit are over-represented: about 3.8% of the library has one in this group of screens.
RAM network inh = inhibitors of the yeast RAM network, primary screen, dse1pr::URA3 reporter, 5-FOA selection; AID 868, 2007; 190,000 compounds, 1.8% hits; inhibition, % at 50 µM; S. cerevisiae dse1pr::URA3 reporter, 5-FOA growth OD615, 2 d; analog-sensitive cbk1-as2 kinase mutant strain;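 active = inhibition above a set limit, 3 SD over mean compound inhibition, cut at about 8.4% in these data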;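 note: 0% = DMSO-only wells with no growth and 100% = 10 µM 1-NA-PP1 full growth; inhibition rescues growth on 5-FOA so higher OD means more RAM inhibition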
NPY-Y1 antag = NPY-Y1 receptor antagonists, primary screen, cell-based; Neuropeptide Y receptor type 1 (Homo sapiens), P25929; 200,000 compounds, 1% hits; HEK293-CNG Y1 cells, membrane potential fluorescence; NPY at EC95, then isoproterenol; AID 1040, 2008; inhibition, % at 3.6 µM;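 active = inhibition above the campaign mean inhibition of all tested compounds plus 3 SD, cut at about 20% in these data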;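 note: 0% = DMSO wells given NPY plus isoproterenol and 100% = isoproterenol alone without NPY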
Target sequence (P25929 whole entry, looked up): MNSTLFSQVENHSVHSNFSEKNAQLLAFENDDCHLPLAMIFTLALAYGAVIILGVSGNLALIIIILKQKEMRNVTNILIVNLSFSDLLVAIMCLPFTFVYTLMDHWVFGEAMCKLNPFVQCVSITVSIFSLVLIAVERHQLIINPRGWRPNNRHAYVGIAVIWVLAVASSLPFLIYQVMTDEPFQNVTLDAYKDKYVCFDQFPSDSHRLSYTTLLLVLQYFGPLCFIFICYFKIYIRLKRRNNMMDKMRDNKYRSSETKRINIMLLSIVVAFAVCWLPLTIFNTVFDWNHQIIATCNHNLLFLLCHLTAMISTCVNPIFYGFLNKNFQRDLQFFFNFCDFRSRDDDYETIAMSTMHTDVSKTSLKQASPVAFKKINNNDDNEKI
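Benchmarks – high control isoproterenol alone, low control NPY with isoproterenol · Material – HEK293 Y1/CNG channel cell line · Times – dye 3 h, compound 60 min room temperature, stimulation 45 min · Probe or stimulus – NPY (25 nM), isoproterenol (1 µM), Ro 20-1724 (25 µM) · Evaluation – % inhibition of NPY effect · Signal – fluorescence, membrane potential probe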
NPY-Y1 PAM-ag = NPY-Y1 receptor potentiators or agonists, primary screen, cell-based | Neuropeptide Y receptor type 1 (Homo sapiens), P25929 | NPY-Y1 expressing cells, potentiator/agonist activation | activation, % at 3.6 µM | 220,000 compounds, 0.37% hits; in the data active = activation above about 33%, passing the limit was not always enough;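 note: cells stimulated with NPY at EC10 then isoproterenol at EC100; 0% = low agonist plus stimulus and 100% = saturating agonist plus stimulus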
NPY-Y2 PAM-ag = NPY-Y2 potentiators or agonists, primary screen, cell-based; Neuropeptide Y receptor type 2 (Homo sapiens), P49146; cells expressing NPY-Y2, potentiator/agonist read-out; activation, % at 3.6 µM; 220,000 compounds, 0.45% hits; AID 1359, 2008; in the data active = activation above about 27%;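 note: cells stimulated with NPY near EC25 plus isoproterenol at EC100; 0% = vehicle plus submaximal agonist and 100% = vehicle plus saturating agonist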
Insulin prom inh = inhibitors of insulin promoter-driven GFP, primary screen, imaging, TRM-6 cells, eGFP reporter, cell count. reporter expression induced with tamoxifen. inhibition, % at 2 µM. 130,000 compounds, 0.9% hits;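 active = inhibition above the mean plus 3 SD, with well images judged a real hit on visual review, cut at about 60% in these data, passing the limit was not always enough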
NPY-Y2 antag = NPY-Y2 receptor antagonists, primary screen, cell-based; Neuropeptide Y receptor type 2 (Homo sapiens), P49146; NPY-Y2 expressing cells, antagonist mode; inhibition, % at 2.7 µM; 140,000 compounds, 0.99% hits; in the data active = inhibition above about 17%;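 note: 0% = vehicle with agonist challenge and 100% = reference antagonist with challenge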
* marks the source's active call; other numbers are inactive results; x = not tested or not shown.

SMILES	RAM network inh	NPY-Y1 antag	NPY-Y1 PAM-ag	NPY-Y2 PAM-ag	Insulin prom inh	NPY-Y2 antag
CCOc1ccc(C(=O)OCCN(CC)CC)cc1	0	1	-9	-13	80*	3
O=C(O)c1ccc(CSc2nc3ccc(NC(=O)c4ccccc4C(=O)O)cc3s2)cc1	1	2	8	16	-12	x
CCOC(=O)c1cc2sccc2n1Cc1ccccc1	1	2	2	6	0	11
O=C(c1nn(Cc2ccccc2)c(=O)c2ccccc12)N1CCN(c2ccccn2)CC1	-1	46*	-34	-9	x	20*
Cc1cc(NCCO)nc(-n2nc(C)cc2C)n1	-1	4	5	7	79*	-3
CCN(Cc1ccncc1)C(=O)c1ccc2c(c1)S(=O)(=O)c1ccccc1C2=O	1	-3	-7	4	x	x
Cc1cc(NC(=O)CSc2nnc(N)s2)c([N+](=O)[O-])cc1C	1	4	-10	-1	27	x
CCOc1ccc2nc(NS(=O)(=O)Cc3ccccc3)sc2c1	1	23*	-35	-36	-33	20*
CCOc1ccc(C(=O)Nc2ccc(Cl)cn2)cc1Cl	8.7*	-3	-4	-5	x	3
Brc1ccc(CSc2ccc3nnc(-c4cccnc4)n3n2)cc1	10*	-1	-2	-18	x	x
CC(=O)c1cccc(N(C(=O)CS(=O)CC(=O)Nc2ccc(F)cc2)C(C(=O)NC2CCCCC2)c2ccc(C)o2)c1 (centres undefined)	0	2	14	0	-3	-2
COc1cccc(-c2noc(-c3ccc(Br)o3)n2)c1	2	10	-3	-11	7	x
CC(Sc1nnc2ccccn12)C(=O)NCc1ccc2c(c1)OCO2 (centres undefined)	1	-4	2	-1	7	x
COC(=O)CNC(=O)c1ccc(NS(=O)(=O)c2cc([N+](=O)[O-])ccc2Cl)cc1	x	x	-2	-11	x	x
COCCCn1c(C)nc2c(c1=O)c1nc3ccccc3nc1n2CCc1ccccc1	2	6	-1	2	8	1
COc1ccc(/C=C(/NC(=O)c2ccc(OC)cc2)C(=O)NCCc2c[nH]c3ccccc23)cc1	8.5*	1	-8	0	0	4
CCn1nc(NC(=O)Cc2ccc(OC)cc2)c2cc3cccc(C)c3nc21	x	x	-10	-11	x	x
CC(C)c1ccc(/C=C/C(=O)NCCCc2ccccc2)cc1	8.6*	25*	-14	-28	0	30*
FC(F)(F)COc1ccc(-n2ccnc2)nn1	1	-1	-10	8	x	x
O=C(Nc1cccs1)Nc1ccc(Br)cc1F	4	-5	-4	14	70*	-2
CC(=O)Nc1ccc2nc(-c3ccc(Br)o3)[nH]c2c1	0	7	-12	4	21	2
CCOC(=O)c1c(-c2ccco2)csc1NC(=O)CSc1nnc(N)s1	10*	6	-14	-19	49	6
N#Cc1c(-c2ccccc2)cc(C2CC2)nc1SCC(=O)O	5	5	-26	-5	x	3
Cc1noc(C)c1C(c1ccccc1)S(=O)(=O)c1ccccc1 (centres undefined)	1	2	7	-2	-15	11
CCc1nnc(NC(=O)CSc2nnc(C)n2-c2ccc(C)cc2)s1	0	2	-7	0	-364	3
O=C(Cn1nnc(-c2ccccc2)n1)NCc1ccco1	0	-3	-27	-19	x	3
O=C(c1ccc(Cl)cc1)N1CCCCC(Cl)C1=O (centres undefined)	3	-3	-14	-3	11	x
Cn1c(CCNC(=O)c2ccc(Cl)c(Cl)c2)nnc1SCc1ccc(Cl)c(Cl)c1	8.8*	3	-28	-10	-33	6
